# Most compounds without a hit are left out; they make up all but 2.3% or so of the library.
# STAT3 blocker – reduces IL-6 driven STAT3 reporter signal; U3A cells, IL-6 STAT3-luciferase reporter, luminescence; host cell line lacks STAT1; inhibition, % at 5.5 µM; 190,000 tested, 0.89% active; AID 862;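 active = inhibition above the mean inhibition across all screened compounds plus 3 SD, cut at about 44% in these data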;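 also: 0% = DMSO only wells and 100% = 100 µM nifuroxazide control wells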
# HSP90 inh – inhibitors of HSP90 luciferase refolding in rabbit reticulocyte lysate | luciferase refolding luminescence, 3 h | inhibition, % at 5.6 µM | 290,000 tested, 0.91% active;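 active = inhibition above the screen-wide mean plus 3 SD, computed separately per campaign, cut at about 16% in these data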;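 also: 0% = DMSO wells and 100% = 60 µM geldanamycin wells; inhibitors lower the luminescence because luciferase stays unfolded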
# STAT1 blocker – inhibitors of IFN-gamma induced STAT1 signaling; NIH 3T3 STAT1-luciferase reporter, luminescence; inhibition, % at 5.5 µM; 200,000 tested, 0.35% active; AID 920;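 active = inhibition above a set limit, the mean inhibition across all tested compounds plus 3 SD, cut at about 34% in these data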;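 also: 0% = IFN-gamma with DMSO and 100% = IFN-gamma with 300 µM nifuroxazide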
# PPC-1+TRAIL kill – kills PPC-1 cancer cells in the presence of TRAIL; 220,000 tested, 0.41% active; AID 1443; cell killing (% activity), % at 4 µM or 5 µM; PPC-1 cells + TRAIL, ATPLite viability luminescence;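 active = cell killing above 50% in the first pass at 4 µM, then a duplicate retest at 5 µM averaging 50% or more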;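 also: plate controls were cells with TRAIL plus DMSO for no effect and medium-only wells lacking cells for full effect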
# STAT3 activator – increases IL-6 driven STAT3 reporter signal; activation (% of control), % at 5.6 µM; AID 871; U3A cells, IL-6 STAT3-luciferase reporter, luminescence; 100% = signal with IL-6 EC80 alone; 190,000 tested, 0.91% active;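 active = activation above the screen-wide mean of compound activation plus 3 SD, cut at about 130% in these data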;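 also: 0% = background luminescence of wells with medium and substrate only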
#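 Material: human STAT1-deficient U3A cells with stable STAT3-luciferase reporter / Probe or stimulus: IL-6 stimulus at 33 ng/mL final / Schedule: 1 h compound pre-exposure, 6 h IL-6 stimulation, 37 °C / Technique: luminescence / Read-out basis: percent of IL-6-only median luminescence / Control set: IL-6-only high control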
# TRAIL sens C8 – caspase-8 TRAIL sensitization. 360,000 tested, 1% active. NB7+C8 cells + TRAIL, ATPlite viability luminescence. inhibition (viability loss, TRAIL sensitization), % at 10 µM;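 active = compounds causing at least 50% loss of cell viability in the single-dose screen, relative to plate controls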
# * hit, by the source's call; . = no result shown.
SMILES,STAT3 blocker,HSP90 inh,STAT1 blocker,PPC-1+TRAIL kill,STAT3 activator,TRAIL sens C8
CCOc1ccc(C2=Nn3c(nnc3-c3ccccc3OC)SC2)cc1,-49,5,-16,-12,146*,-8
NS(=O)(=O)c1ccc(CCNC(=O)C(=O)NCC2OCCN2S(=O)(=O)c2ccc(Cl)cc2)cc1 (stereo not given),.,3,.,.,.,-1
COc1ccc2oc(-c3ccc(NC(=O)c4ccc(N5CCOCC5)c([N+](=O)[O-])c4)cc3)nc2c1,-3,1,7,14,101,50*
COc1ccc(Cn2c(CO)cnc2SCC(=O)Nc2cc(C)on2)cc1,.,-3,.,.,.,-6
NC1=NS(=O)(=O)NC1c1ccc(Br)cc1 (stereo not given),2,-3,-8,19,102,-11
Cc1cc(C)c(S(=O)(=O)NCCc2ccncc2)c(C)c1,.,0,.,.,.,6
CCCCCCc1cc2cc(C(=O)OCC)c(=O)oc2cc1O,.,0,.,-7,.,21
CCOC(=O)C1(C)C=C(Nc2ccc(C)cc2)C(=O)N1c1ccc(C)cc1 (stereo not given),5,0,-12,3,97,-3
CCn1cc(C(=O)NCc2ccco2)c(=O)c2cc(S(=O)(=O)N3CC(C)CC(C)C3)ccc21 (stereo not given),15,-1,1,55*,96,83*
CSc1nnc([C@@H]2CCCN2C(=O)OC(C)(C)C)o1,-1,3,-4,6,104,-9
Fc1cccc(C2NN=C(c3ccccc3)S2)c1 (stereo not given),40,8,-71,27,66,55*
CCCCCCc1cc2cc(C(=O)Nc3ccc(OC)cc3)c(=O)oc2cc1O,-10,0,-5,22,107,51*
Cc1cccn2c(CNCCSc3nccn3C)c(C(=O)N3CCCCC3)nc12,.,5,.,4,.,11
O=c1cc(-c2ccc(O)c(O)c2)oc2c1ccc1ccccc12,.,.,.,.,.,23
CC(=O)c1cccc(Nc2nc(-c3sc(C)nc3C)cs2)c1,.,-2,.,.,.,20
COc1ccc(NC(=S)Nc2cccc3cnccc23)cc1,-24,-1,9,57*,123,-2
CCOc1ccc(NC(=O)CN(C)C(=O)CSCc2cccc(C)c2)cc1OCC,.,.,.,.,.,-3
COc1ccc(NC(=O)C2CC(=O)N/C(=N/N=C/c3ccco3)S2)cc1 (stereo not given),.,-8,.,7,.,-7
CCN1C(=O)CS/C1=N\S(=O)(=O)c1ccc(Cl)cc1,11,3,4,21,92,-2
CNC(=O)c1c(Cl)cnn1-c1ccc(F)cc1,4,-2,-19,24,101,1
O=C(NCCc1ccccc1)C(c1cccs1)N(C(=O)CCl)c1ccc(Cl)cc1 (stereo not given),30,1,15,9,77,96*
Cc1cc(C)c2c(c1)/C(=C/C(=O)c1ccc(Br)s1)C(=O)N2,8,0,-1,20,93,84*
COc1cc2ccccc2cc1C(=O)Nc1sc2c(c1C(N)=O)CCN(C(C)C)C2,.,6,.,.,.,83*
Cc1ccc(/C(N)=N/OC(=O)c2ccc(Cl)cc2Cl)cc1,-10,7,-45,57*,106,67*
O=C(CCl)N(c1ccccc1)C1CCCCC1,17,-6,12,16,92,95*
SMILES,STAT3 blocker,HSP90 inh,STAT1 blocker,PPC-1+TRAIL kill,STAT3 activator,TRAIL sens C8
Oc1ccc(N=Nc2ccc(Br)cc2)c(O)c1,.,-3,.,15,.,25
Cc1cc(/C=C(\C#N)c2nc3ccccc3[nH]2)c(C)n1C,5,-2,-47,25,94,78*
CCS(=O)(=O)c1ncc(Cl)c(C(=O)Nc2ccccc2OC)n1,.,-4,.,.,.,89*
O=C1/C(=C\c2ccccc2)CN(C(=O)CCN2CCCCC2)C/C1=C/c1ccccc1,.,.,.,.,.,91*
CCOC(=O)c1cc(C#N)c(SC)nc1C,.,6,.,5,.,4
Cc1cccc(N2CCN(C(=S)Nc3ccc4nc(N5CCN(C)CC5)cc(C)c4c3)CC2C)c1 (stereo not given),4,2,-4,25,99,67*
COc1ccc(OCC(=O)N/N=C(\C)c2cccs2)cc1,.,1,.,15,.,-11
COc1cc(-c2cc(C(=O)N3CCN(c4ccccn4)CC3)c3ccccc3n2)cc(OC)c1OC,7,2,23,.,98,20
Cc1cc(C2=NNC(=NC3CC3)SC2)c(C)n1Cc1ccco1,85*,0,52*,-5,29,32
O=C(Nc1cccnc1)C1Cc2c(-c3ccc4c(c3)OCO4)ccnc2O1 (stereo not given),.,.,.,.,.,11
CC(C)(C)c1ccc(O)c(O)c1,.,.,.,.,.,-19
CNC(=O)COC(=O)c1ccccc1C(=O)c1ccc(Cl)c([N+](=O)[O-])c1,19,-2,27,2,87,9
COc1ccc(-c2cc(C(=O)N/N=C/c3ccc4c(c3)OCO4)c3ccccc3n2)c(OC)c1,-3,3,-6,13,112,18
O=[N+]([O-])c1ccc(N2CCN(Cc3ccccc3)CC2)c2c1no[n+]2[O-],.,.,.,.,.,94*
Nc1nc(N)c2cc(Sc3ccc4ccccc4c3)ccc2n1,.,5,.,34,.,73*
Cn1cc(S(=O)(=O)CC(=O)N2CCCc3ccccc32)c2ccccc21,-6,-2,4,37,109,65*
O=C(Nc1ccc2c(c1)CCC2)c1cc(S(=O)(=O)N2CCN(c3ccccc3)CC2)ccc1Cl,-3,2,6,29,103,1
O=C(Nc1nc2cc3c(cc2s1)OCCO3)c1cccc(N2C(=O)CCC2=O)c1,.,-4,-13,67*,.,-5
COc1cc(OC)cc(-c2nc3cc(C)ccc3o2)c1,-80,-5,-69,29,171*,26
Oc1c(CN2CCCCC2)cc(Br)c2cccnc12,-37,7,5,-9,135*,51*
Cc1cccc(C)c1NC(=O)CCCSc1nc2ccccc2s1,0,0,-3,0,101,6
COc1cc(/C=C/c2nc3ccccc3c(=O)[nH]2)ccc1OC(F)F,.,1,.,.,.,56*
O=C(O)c1cccc(N2C(=O)/C(=C/c3ccc([N+](=O)[O-])cc3)C=C2c2ccccc2)c1,66*,14,39*,8,46,-4
COc1ccc(C(=O)NCc2cn3cccc(C)c3n2)cc1OC,3,0,4,33,105,60*
Cc1ccc(-c2cc(C(=O)N3CCOCC3)c3ccccc3n2)o1,.,.,.,.,.,24
CCC(C)NC(=O)CSc1nnc(-c2c[nH]c3ccccc23)o1 (stereo not given),6,17*,-7,17,101,36
CCOc1cc(N(CC)CC)ccc1/C=C(/C#N)c1nc2ccccc2[nH]1,0,18*,-16,30,100,23
COc1ccc(-c2ccc(-c3nnn(CC(=O)N4CCOCC4)n3)cc2)cc1,20,-3,-16,0,91,52*
COc1nn(-c2ccccc2)c(=O)c(Cl)c1Cl,.,-5,.,.,.,91*
Cc1ccc(S(=O)(=O)/N=C(/Nc2nc(C)cc(C)n2)N2CCOCC2)cc1,-3,2,2,16,104,9

# Bioassay records as filed in PubChem.
